From ChEMBL document CHEMBL1139336, “Discovery of alpha-amidosulfones as potent and selective agonists of CB2: synthesis, SAR, and pharmacokinetic properties” (Bioorg Med Chem Lett, 2009) come the findings set out here.

As usually defined, the pEC50 is the EC50 on a negative log10 scale, so that one unit is a factor of ten. The term Emax denotes the size of the effect at its maximum, as opposed to the concentration needed. As usually defined, the microsomal CLint is a measure of how fast metabolising enzymes remove a compound, apart from limits set by blood flow. Usually clearance stands for a measure of how efficiently the substance is removed, as volume per time. Read a high clearance as efficient removal. In general, half-life refers to the time in which the quantity being followed falls by half. For orientation: AUC(0-inf) means total exposure, with the tail of the curve extrapolated. The term Cmax denotes the peak of the concentration-time curve. Broadly, the bioavailability is dose-corrected exposure relative to a reference, in per cent. Lower therefore signals poor availability.

pEC50: −log10 of the molar value. Some results are limits rather than exact numbers.

The target in data set [1] is T1, Cannabinoid receptor 2 (Homo sapiens, UniProt P34972). In words: Agonist activity at human CB2 receptor expressed in SF9 cells assessed as inhibition of CP-55940-stimulated GTP binding. An outline of the steps:
(§1)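 Sf9 membranes co-expressing hCB1 or hCB2 with Gαi3 (Bmax 1.7 pmol/ml). Europium-GTP (10 nM) binding in 50 mM Hepes, 0.1% BSA, 10 mM MgCl2, 150 mM NaCl, GDP, 0.0005% saponin, 1% DMSO. Compound tested from 0.01 nM upward. Incubated 45 min at room temperature, then filtered and washed; fluorescence read at 615 nm. 3 micromolar CP55940 defines 100% efficacy.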

Data set [2] has as its target T1, Cannabinoid receptor 2. In words: Agonist activity at human CB2 receptor expressed in SF9 cells assessed as inhibition of CP-55940-stimulated GTP binding relative to control. The method, boiled down:
(§2)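 Sf9 insect-cell membranes co-expressing hCB1 or hCB2 with Gαi3 (Bmax 1.7 pmol/ml). Compound added in 50 mM Hepes/0.1% BSA to buffer with 10 mM MgCl2, 150 mM NaCl, GDP, 10 nM GTP-Europium and 0.0005% saponin. Final DMSO was 1%. Incubated 45 min at room temperature, then filtered, washed and read by fluorescence at 615 nm. 3 µM CP55940 set 100% efficacy. Logistic fit, n = 2–20.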

Data set [3] addresses T2, Cannabinoid receptor 1 (Homo sapiens, UniProt P21554). In words: Agonist activity at human CB1 receptor expressed in SF9 cells assessed as inhibition of CP-55940-stimulated GTP binding. An outline of the steps:
as §1

For data set [4], the target named is T2, Cannabinoid receptor 1. In words: Agonist activity at human CB1 receptor expressed in SF9 cells assessed as inhibition of CP-55940-stimulated GTP binding relative to control. The method, boiled down:
as §2

For data set [5], the target named is T1, Cannabinoid receptor 2. In words: Agonist activity at human CB2 receptor expressed in CHO cells assessed as suppression of forskolin-stimulated cAMP accumulation. In kind it is functional, cell-based. An outline of the steps: (§3)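 Forskolin-induced cAMP measured in CHO cells expressing human CB1 or CB2. EC50 from a logistic fit of the concentration–response curve. Emax taken as the maximum of the dose–response. Means of n = 2–20 independent measurements.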
(Cyclic AMP is a second messenger, typically raised through Gs and lowered through Gi signalling.)

The target of data set [6] is T1, Cannabinoid receptor 2. In words: Agonist activity at human CB2 receptor expressed in CHO cells assessed as suppression of forskolin-stimulated cAMP accumulation relative to control. The data set is classed as functional, cell-based. An outline of the steps: (§4)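 CHO cells expressing human CB1 or CB2. Read-out was suppression of forskolin-induced cAMP production in whole cells. Emax was taken as the maximum of the dose–response curve. Values are means of n = 2–20 independent measurements, derived by logistic fit.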

The target of data set [7] is T2, Cannabinoid receptor 1. In words: Agonist activity at human CB1 receptor expressed in CHO cells assessed as suppression of forskolin-stimulated cAMP accumulation. The data set is classed as functional, cell-based. An outline of the steps:
as §3

In data set [8] the target is T2, Cannabinoid receptor 1. In words: Agonist activity at human CB1 expressed in CHO cells receptor assessed as suppression of forskolin-stimulated cAMP accumulation relative to control. The data set is classed as functional, cell-based. The method, boiled down:
as §4

The target in data set [9] is T1, Cannabinoid receptor 2. In words: Agonist activity at human CB2 receptor. The data set is classed as functional.
Data set [10] addresses T1, Cannabinoid receptor 2. In words: Agonist activity at human CB2 receptor relative to control. In kind it is functional.
Data set [11] addresses T2, Cannabinoid receptor 1. In words: Agonist activity at human CB1 receptor. The data set is classed as functional.
For data set [12], the target named is T2, Cannabinoid receptor 1. In words: Agonist activity at human CB1 receptor relative to control. In kind it is functional.
Data set [13] can be described thus: Intrinsic clearance in human liver microsomes. The data set is classed as ADME, Microsome. On the technique in general: Liver microsomes are a subcellular fraction often used to study metabolism.
Data set [14] can be described thus: Intrinsic clearance in rat liver microsomes. The data set is classed as ADME, Microsome.
The nature of data set [15]: Protein binding in human plasma. In kind it is ADME, cell-free. The conditions noted are these: read-out: PPB (converted).
Data set [16] is described as follows: Protein binding in rat plasma. The conditions noted are these: read-out: PPB (converted). The data set is classed as ADME, cell-free.
Data set [17] can be described thus: Clearance in Sprague-Dawley rat at 0.5 mg/kg, iv. In kind it is ADME, organism-based. Details: dose 0.5 mg/kg, route intravenous. Conditions: in vivo. An outline of the steps: (§5)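 Single intravenous dose of 0.5 mg/kg given as a solution in DMSO to Sprague–Dawley rats; n = 2 animals.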
The nature of data set [18]: Half life in Sprague-Dawley rat at 0.5 mg/kg, iv. The arrangement: dose 0.5 mg/kg, route intravenous. The conditions noted are these: in vivo. In kind it is ADME, organism-based. An outline of the steps:
as §5

Data set [19] in a line: Volume of distribution at steady state in Sprague-Dawley rat at 0.5 mg/kg, iv. The data set is classed as ADME, organism-based. Details: dose 0.5 mg/kg, route intravenous. The conditions noted are these: in vivo, read-out: Vdss. An outline of the steps: as §5
Data set [20] can be described thus: AUC (0 to infinity) in Sprague-Dawley rat at 10 mg/kg, po. The data set is classed as ADME, organism-based. The arrangement: time infinity, dose 10 mg/kg, route oral. The conditions noted are these: plasma. An outline of the steps: (§6)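 Oral dose of 10 mg/kg in a 2% HPMC, 1% Tween 80 vehicle given to Sprague–Dawley rats; n = 3 animals.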
Data set [21] can be described thus: Cmax in Sprague-Dawley rat at 10 mg/kg, po. The conditions noted are these: in vivo. In kind it is ADME, organism-based. The arrangement: dose 10 mg/kg, route oral. An outline of the steps:
as §6

Data set [22] relates to Rattus norvegicus. In words: Tmax in Sprague-Dawley rat at 10 mg/kg, po. The arrangement: dose 10 mg/kg, route oral. Conditions: in vivo. In kind it is ADME, organism-based. The method, boiled down: as §6
Data set [23] in a line: Oral bioavailability in Sprague-Dawley rat at 10 mg/kg. The conditions noted are these: in vivo. In kind it is ADME, organism-based. The method, boiled down: as §6

T1 sequence (P34972 whole entry): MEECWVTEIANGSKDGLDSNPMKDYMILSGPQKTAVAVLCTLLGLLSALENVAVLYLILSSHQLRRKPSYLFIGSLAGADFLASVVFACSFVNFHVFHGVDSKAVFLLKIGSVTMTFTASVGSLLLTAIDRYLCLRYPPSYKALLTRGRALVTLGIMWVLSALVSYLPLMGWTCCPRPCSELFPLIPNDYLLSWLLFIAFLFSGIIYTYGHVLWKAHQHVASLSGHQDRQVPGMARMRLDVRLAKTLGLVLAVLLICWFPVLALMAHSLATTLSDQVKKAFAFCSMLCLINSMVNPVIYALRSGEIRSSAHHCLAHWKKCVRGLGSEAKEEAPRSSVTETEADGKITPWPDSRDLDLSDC
T2 sequence (P21554 whole entry): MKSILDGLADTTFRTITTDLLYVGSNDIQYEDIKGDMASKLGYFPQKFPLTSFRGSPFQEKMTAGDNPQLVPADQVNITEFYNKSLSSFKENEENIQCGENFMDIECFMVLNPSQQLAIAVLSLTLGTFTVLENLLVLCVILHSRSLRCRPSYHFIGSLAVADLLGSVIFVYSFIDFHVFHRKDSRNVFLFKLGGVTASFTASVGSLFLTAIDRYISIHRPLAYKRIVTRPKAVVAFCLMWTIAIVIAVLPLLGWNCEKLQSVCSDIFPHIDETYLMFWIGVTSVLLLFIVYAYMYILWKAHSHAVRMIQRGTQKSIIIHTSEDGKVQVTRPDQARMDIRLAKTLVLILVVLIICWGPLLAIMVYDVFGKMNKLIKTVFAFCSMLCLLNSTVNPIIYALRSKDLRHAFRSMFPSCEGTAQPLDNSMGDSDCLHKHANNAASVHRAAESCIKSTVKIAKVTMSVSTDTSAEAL

On to `Cc1ccc(-c2cncc(NC(=O)C(C)(C)S(=O)(=O)c3ccc(Cl)cc3)c2)s1`, for which the pEC50 in [1] was 8.05; in data set [3] it was 6.49; in data set [5], 8.30; in data set [7] it was 6.48. The Emax in data set [2] was found to be 102%; in data set [4], 80%; in [6], 99%; in data set [8] it was 106%.
As to `CC(C)(C(=O)Nc1ccc(Cl)c(Br)c1)S(=O)(=O)c1ccc(Cl)cc1`, the pEC50 was 7.07 in data set [1] and under 5.00 in data set [3]. In addition, the Emax in data set [2] is 77%; in [4] it was 7%.
`CC(C)(C(=O)Nc1cccc(C(F)(F)F)c1)S(=O)(=O)c1ccc(Cl)cc1`: the pEC50 in data set [1] is 6.77; in data set [3] it was under 5.00; in data set [5] it was 7.46; in data set [7], under 6.00. For the same molecule, the Emax stood at 89% in [2], 15% in [4], 93% in data set [6] and 21% in data set [8].
With `Cc1ccccc1-c1nnc(NC(=O)C(C)(C)S(=O)(=O)c2ccc(Cl)cc2)s1`, the results for the pEC50 in data set [1] and in [3] were 6.72 and 5.78, respectively. Besides, the Emax in data set [2] came out at 81%; in data set [4], 48%.
For `CC(C)(C(=O)Nc1ccc(Cl)cc1C#N)S(=O)(=O)c1ccc(Cl)cc1`, the pEC50 in [1] and in data set [3] was under 5.00 in each case. Further, the Emax was determined as 14% in [2] and 0% in data set [4].
In the case of `Cc1cc(NC(=O)C(C)(C)S(=O)(=O)c2ccc(Cl)cc2)no1`, the negative logarithm of the EC50 (pEC50) in data set [1] was 5.41; in [3], under 5.00. Further, the figures for the Emax in [2] and in data set [4] were 19% and 1%, respectively.
Consider `CC1(c2nnc(NC(=O)C(C)(C)S(=O)(=O)c3ccc(Cl)cc3)s2)CCOC1` (stereo not given), for which the pEC50 in data set [1] is 6.67; in [3], under 5.00. Besides, the Emax in [2] was 99%; in data set [4] it was 10%.
On to `O=C(Nc1cnc2ccccc2c1)C1(S(=O)(=O)c2ccccc2)CC1`, for which the pEC50 in [9] is 8.40; in [11] it was under 5.00. Moreover, the Emax in data set [10] was found to be 31%; in data set [12] it was 6%.
For `CCn1c2ccccc2c2cc(NC(=O)C3(S(=O)(=O)c4ccccc4)CC3)ccc21`, in that order: 8.10, 6.41, 95% and 40%.
On to `CC(C)(C(=O)Nc1cnc2ccccc2c1)S(=O)(=O)c1ccc(F)cc1Cl`, for which the pEC50 in data set [1] is 6.98; in [3] it was under 5.00. Besides, the Emax was found to be 108% in data set [2] and 7% in data set [4].
As to `CC(C)(C(=O)Nc1cnc2ccccc2c1)S(=O)(=O)c1ccc(Cl)cc1`, the pEC50 in data set [1] is 7.24; in data set [3], 5.77; in data set [5], 7.89; in data set [7] it was under 6.00. The maximum response (Emax) in data set [2] came to 90%; in data set [4] it was 47%; in data set [6] it was 93%; in data set [8] it was 47%.
For the molecule `Cn1nc(C(C)(C)C)cc1NC(=O)C(C)(C)S(=O)(=O)c1ccc(Cl)cc1`, the pEC50 was 7.59 in data set [1], 3.65 in data set [3], 7.60 in data set [5] and under 5.70 in [7]. The Emax was 104% in [2], 37% in data set [4], 92% in data set [6] and 12% in data set [8]. The figures for the microsomal CLint in [13] and in data set [14] were 14 µL/min/mg and 20 µL/min/mg, respectively. In addition, the figures for the fraction unbound in data set [15] and in [16] were 0.064 and 0.06, respectively. Further, the clearance in data set [17] was 20 mL/min/kg. In data set [18], this molecule showed a half-life of 1.9 h. In data set [19], the Vd turned out to be 2 L/kg. For the same molecule, the AUC(0-inf) in data set [20] came to 3570 ng·h/mL. In data set [21], this molecule returned a Cmax of 971 ng/mL. Besides, in data set [22], the Tmax amounted to 0.67%. Besides, the bioavailability in [23] amounted to 43%.
